Results from PubChem BioAssay AID488804 (Broad Institute, 2010).
Calls of active or inactive are those of the source.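 How the source made its calls: active means luminescence cut by over half relative to the proteasome inhibitor control, with potency below ten times the top valid dose; inactive means no activity, or signal change in the wrong direction.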

These compounds were tested against 26S proteasome chymotrypsin-like activity (human) (assay: proteasome function in U2OS cells – cell-based, luminescence, dry powder, set 2, counter-screen, dose response (AID 488804)). Settings: Proteasome-Glo chymotrypsin luminescence.
In short: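 Compound dosing: Eight-point threefold dilution series, 16.5 mM top stock; material: human U2OS osteosarcoma cells, proteasome chymotrypsin-like activity; incubation: cells 24 h/37 °C, compounds 4 h, reagent 2 h RT; replicates: duplicates; measured by: Proteasome-Glo chymotrypsin luminescence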
`O=C(Nc1ncc(-c2ccccc2)o1)c1cc(-c2ccccc2)on1` showed an AC50 of 38 µM. `CCCCNC(=O)c1cc(-c2ccccc2)on1` showed an AC50 of 38 µM. `Cc1cccc(NC(=O)c2cc(-c3ccccc3)on2)n1` showed an AC50 of 2.63 µM. `O=C(Nc1cn2ccccc2n1)c1cc(-c2ccccc2)on1` was tested, and the AC50 was 6.99 µM. With `O=C(Nc1ncc2ccccc2n1)c1cc(-c2ccccc2)on1` the AC50 was 23.5 µM.

Same assay, conditions: Proteasome-Glo chymotrypsin luminescence, at 38 µM (top of the series)
In the case of `c1ccc(-c2nnc(-c3ccccn3)nc2NCC2CCCCC2)cc1`, the “activity change, negative = inhibition” value is reported as “inactive”. In the case of `c1ccc(-c2nnc(Nc3nc(-c4ccccn4)nnc3-c3ccccc3)s2)cc1`, the “activity change, negative = inhibition” value is reported as “inactive”. In the case of `Cc1ccc(NC(=O)c2cc(-c3ccccc3)on2)cn1`, the “activity change, negative = inhibition” value is reported as “inactive”. In the case of `O=C(NCC1CC1)c1cc(-c2ccccc2)on1`, the “activity change, negative = inhibition” value is reported as “inactive”. With `OCC1CCN(c2nc(-c3ccccn3)nnc2-c2ccccc2)CC1` the “activity change, negative = inhibition” value was “inactive”. `Cc1ccc(Nc2nc(-c3ccccn3)nnc2-c2ccccc2)cn1` was tested, and the “activity change, negative = inhibition” value was “inactive”. `CC(C)(C)CCNc1nc(-c2ccccn2)nnc1-c1ccccc1` was tested, and the “activity change, negative = inhibition” value was “inactive”. In the case of `O=C(Nc1ccc2ccccc2n1)c1cc(-c2ccccc2)on1`, the “activity change, negative = inhibition” value is reported as “inactive”. For `O=C(NCCCn1ccnc1)c1cc(-c2ccccc2)on1`, the “activity change, negative = inhibition” value was “inactive”. With `Cc1cccc(CNc2nc(-c3ccccn3)nnc2-c2ccccc2)c1` the “activity change, negative = inhibition” value was “inactive”. In the case of `O=C(NCC1CCCCC1)c1cc(-c2ccccc2)on1`, the “activity change, negative = inhibition” value is reported as “inactive”. With `O=C(Nc1nc(-c2ccccc2)cs1)c1cc(-c2ccccc2)on1` the “activity change, negative = inhibition” value was “inactive”. In the case of `CN(C)CCNC(=O)c1cc(-c2ccccc2)on1`, the “activity change, negative = inhibition” value is reported as “inactive”. For `Cc1ccc(CNC(=O)c2cc(-c3ccccc3)on2)cc1`, the “activity change, negative = inhibition” value was “inactive”. With `c1ccc(-c2nnc(-c3ccccn3)nc2NCCCN2CCOCC2)cc1` the “activity change, negative = inhibition” value was “inactive”. With `O=C(NC1Cc2ccccc2C1)c1cc(-c2ccccc2)on1` the “activity change, negative = inhibition” value was “inactive”. In the case of `c1ccc(-c2nnc(-c3ccccn3)nc2NCCN2CCOCC2)cc1`, the “activity change, negative = inhibition” value is reported as “inactive”. In the case of `c1ccc(-c2nnc(-c3ccccn3)nc2N2CCN(c3ccncc3)CC2)cc1`, the “activity change, negative = inhibition” value is reported as “inactive”. With `Cn1c(NC(=O)c2cc(-c3ccccc3)on2)nc2ccccc21` the “activity change, negative = inhibition” value was “inactive”. For `O=C(Nc1cnc2ccccc2c1)c1cc(-c2ccccc2)on1`, the “activity change, negative = inhibition” value was “inactive”. With `Cc1ccccc1CNC(=O)c1cc(-c2ccccc2)on1` the “activity change, negative = inhibition” value was “inactive”. For `Cc1ccccc1CNc1nc(-c2ccccn2)nnc1-c1ccccc1`, the “activity change, negative = inhibition” value was “inactive”. For `Cc1cccc(Nc2nc(-c3ccccn3)nnc2-c2ccccc2)n1`, the “activity change, negative = inhibition” value was “inactive”. For `O=C(NC1CCc2ccccc2C1)c1cc(-c2ccccc2)on1` (centres undefined), the “activity change, negative = inhibition” value was “inactive”. In the case of `CN1CCN(c2nc(-c3ccccn3)nnc2-c2ccccc2)CC1`, the “activity change, negative = inhibition” value is reported as “inactive”. `O=C(NCc1ccccc1)c1cc(-c2ccccc2)on1` was tested, and the “activity change, negative = inhibition” value was “inactive”. In the case of `c1ccc(CNc2nc(-c3ccccn3)nnc2-c2ccccc2)cc1`, the “activity change, negative = inhibition” value is reported as “inactive”. With `O=C(NCCCN1CCOCC1)c1cc(-c2ccccc2)on1` the “activity change, negative = inhibition” value was “inactive”. With `O=C(NCCN1CCCCC1)c1cc(-c2ccccc2)on1` the “activity change, negative = inhibition” value was “inactive”. In the case of `C=CCNc1nc(-c2ccccn2)nnc1-c1ccccc1`, the “activity change, negative = inhibition” value is reported as “inactive”. With `O=C(c1cc(-c2ccccc2)on1)N1CCN(c2ccncc2)CC1` the “activity change, negative = inhibition” value was “inactive”. With `Cc1cccc(CNC(=O)c2cc(-c3ccccc3)on2)c1` the “activity change, negative = inhibition” value was “inactive”. For `c1ccc(-c2nnc(-c3ccccn3)nc2NCC2CC2)cc1`, the “activity change, negative = inhibition” value was “inactive”. With `c1ccc(-c2nnc(-c3ccccn3)nc2Nc2nc3ccccc3s2)cc1` the “activity change, negative = inhibition” value was “inactive”. For `O=C(c1cc(-c2ccccc2)on1)N1CCC(CO)CC1`, the “activity change, negative = inhibition” value was “inactive”. In the case of `O=C(c1cc(-c2ccccc2)on1)N1CCC(N2CCCC2)CC1`, the “activity change, negative = inhibition” value is reported as “inactive”. `c1ccc(-c2nnc(-c3ccccn3)nc2Nc2cnc3ccccc3n2)cc1` was tested, and the “activity change, negative = inhibition” value was “inactive”. In the case of `Cn1c(-c2ccccc2)cnc1NC(=O)c1cc(-c2ccccc2)on1`, the “activity change, negative = inhibition” value is reported as “inactive”. With `c1ccc(-c2csc(Nc3nc(-c4ccccn4)nnc3-c3ccccc3)n2)cc1` the “activity change, negative = inhibition” value was “inactive”. For `O=C(c1cc(-c2ccccc2)on1)N1CCc2cccnc21`, the “activity change, negative = inhibition” value was “inactive”. With `Cn1c(-c2ccccc2)cnc1Nc1nc(-c2ccccn2)nnc1-c1ccccc1` the “activity change, negative = inhibition” value was “inactive”. `O=C(c1cc(-c2ccccc2)on1)N1CCC(N2CCOCC2)CC1` was tested, and the “activity change, negative = inhibition” value was “inactive”. In the case of `O=C(NCCCO)c1cc(-c2ccccc2)on1`, the “activity change, negative = inhibition” value is reported as “inactive”. With `Cc1ccc(CNc2nc(-c3ccccn3)nnc2-c2ccccc2)cc1` the “activity change, negative = inhibition” value was “inactive”. In the case of `O=C(NCCCCO)c1cc(-c2ccccc2)on1`, the “activity change, negative = inhibition” value is reported as “inactive”. In the case of `c1ccc(-c2nnc(-c3ccccn3)nc2N2CCC(N3CCOCC3)CC2)cc1`, the “activity change, negative = inhibition” value is reported as “inactive”. `c1ccc(-c2cnc(Nc3nc(-c4ccccn4)nnc3-c3ccccc3)s2)cc1` was tested, and the “activity change, negative = inhibition” value was “inactive”. For `O=C(Nc1nc2ccccc2s1)c1cc(-c2ccccc2)on1`, the “activity change, negative = inhibition” value was “inactive”. With `O=C(NCCN1CCOCC1)c1cc(-c2ccccc2)on1` the “activity change, negative = inhibition” value was “inactive”. `CN(C)c1nc(-c2ccccn2)nnc1-c1ccccc1` was tested, and the “activity change, negative = inhibition” value was “inactive”. For `CN1CCN(C(=O)c2cc(-c3ccccc3)on2)CC1`, the “activity change, negative = inhibition” value was “inactive”. `OCCCNc1nc(-c2ccccn2)nnc1-c1ccccc1` was tested, and the “activity change, negative = inhibition” value was “inactive”. `O=C(Nc1nnc(-c2ccccc2)s1)c1cc(-c2ccccc2)on1` was tested, and the “activity change, negative = inhibition” value was “inactive”. `CC(C)(C)CCNC(=O)c1cc(-c2ccccc2)on1` was tested, and the “activity change, negative = inhibition” value was “inactive”.
